Published values gathered from unrelated publications.
Short transient receptor potential channel 5: Short transient receptor potential channel 5 (Mus musculus, UniProt Q9QX29)
Htr2a: 5-hydroxytryptamine receptor 2A (Htr2a, Mus musculus, UniProt P35363)

| Structure (SMILES) | target | assay | test system | setting | endpoint | result |
| --- | --- | --- | --- | --- | --- | --- |
| CC(=O)c1c(C)c2cnc(Nc3ccc(C4CCN(CCS(C)(=O)=O)CC4)cn3)nc2n(C2CCCC2)c1=O | Cytochrome P450 1A2 (CYP1A2, Homo sapiens, UniProt P05177) | enzyme activity, inhibitor | human, liver microsomes |  | IC50 | > 10 µM |
| CN1CC[C@@]2(C)c3cc(OC(=O)Nc4ccccc4)ccc3N(C)[C@@H]12 | Aldehyde dehydrogenase, mitochondrial (ALDH2, Homo sapiens, UniProt P05091) | enzyme activity, inhibitor, fluorescence |  |  | IC50 | < 10 µM |
| CN(C)CCCN1c2ccccc2CCc2ccccc21 | Short transient receptor potential channel 5 | ion current, inhibitor, patch clamp |  |  | IC50 | 11.7 µM |
| COc1cc2c(cc1OC)CN(CCc1ccc(NC(=O)c3cccc4c(=O)c5cccc(OC)c5[nH]c34)cc1)CC2 | Beta-3 adrenergic receptor (ADRB3, Homo sapiens, UniProt P13945) | cell-free assay |  |  | Ki | > 10 µM |
| COc1cc(CCN)c(OC)cc1C#N | Htr2a | G protein activation, agonist, BRET |  |  | EC50 | 0.32 µM |
| Cc1ccc(OCC(=O)N[C@@H](Cc2c[nH]c3ccccc23)C(=O)OC(C)C)cc1 | Cytochrome P450 3A4 (CYP3A4, Homo sapiens, UniProt P08684) | enzyme activity, inhibitor | human, liver microsomes | 30 min, midazolam probe | IC50 | > 50 µM |
| COc1cc(CCNC(C)c2ccccc2O)c(OC)cc1Br (centres unmarked) | Htr2a | G protein activation, agonist, BRET |  |  | EC50 | 0.00094 µM |
| CNCCCN1c2ccccc2CCc2ccccc21 | Short transient receptor potential channel 5 | ion current, inhibitor, patch clamp |  |  | IC50 | 10.3 µM |
